From ChEMBL document CHEMBL1828587, “Pyrazolo[1,5-a]pyrimidines, triazolo[1,5-a]pyrimidines and their tricyclic derivatives as corticotropin-releasing factor 1 (CRF₁) receptor antagonists” (Bioorg Med Chem, 2011)
The source made the active and inactive calls. The rule behind the calls is not given here.

system: not listed separately; assay: AUC (0 to infinity) in rat at 1 mg/kg, iv; assay type: ADME, organism-based; parameters: dose 1 mg/kg, route intravenous, time infinity; settings: plasma
How it was run: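 Single iv dose of 1 mg/kg in saline containing 30% HP-β-CD (w/v), given to fasted male rats (n = 4). Plasma stored at -70 °C. AUC derived from the plasma concentration time course.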

| AUC(0-inf) [ng·h/mL] | Compound |
| --- | --- |
| 96 | CCCN(CCC)c1c(C)c(Nc2ccc(OC)cc2Cl)nc2ccnn12 |

system: not listed separately; assay: AUC (0 to infinity) in rat at 10 mg/kg, po; assay type: ADME, organism-based; parameters: time infinity, dose 10 mg/kg, route oral; settings: plasma
How it was run: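 Single oral dose of 10 mg/kg in saline containing 0.5% MC (w/v), given to fasted male rats (n = 4). Heparinized jugular vein blood taken at 1, 2, 4, 6, 8, 24, 48, 72 h. Plasma stored at -70 °C. AUC to infinity derived from the plasma concentration time course.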

| AUC(0-inf) [ng·h/mL] | Compound |
| --- | --- |
| 153 | CCCN(CCC)c1c(C)c(Nc2ccc(OC)cc2Cl)nc2ccnn12 |

target: T1, Corticotropin-releasing factor receptor 1 (Homo sapiens, UniProt P34998); assay: Antagonist activity at human CRF1 receptor expressed in CHO-K1 cells assessed as inhibition of CRF-induced cAMP accumulation after 15 mins by cAMP enzyme immunoassay; assay type: functional, cell-based; settings: not given
T1 sequence (P34998 whole entry): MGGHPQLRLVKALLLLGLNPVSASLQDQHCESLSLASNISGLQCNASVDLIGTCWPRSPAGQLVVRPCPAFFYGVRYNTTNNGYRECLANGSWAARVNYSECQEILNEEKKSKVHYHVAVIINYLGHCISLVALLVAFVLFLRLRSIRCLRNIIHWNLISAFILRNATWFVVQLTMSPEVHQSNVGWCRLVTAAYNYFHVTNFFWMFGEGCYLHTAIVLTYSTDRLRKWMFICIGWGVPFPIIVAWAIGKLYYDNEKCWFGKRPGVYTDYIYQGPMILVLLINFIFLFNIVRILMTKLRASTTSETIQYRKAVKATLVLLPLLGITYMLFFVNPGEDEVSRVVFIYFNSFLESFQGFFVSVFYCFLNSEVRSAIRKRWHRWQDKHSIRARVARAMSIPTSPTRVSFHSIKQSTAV
How it was run: (§1)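 CRF1-expressing CHO-K1 cells seeded at 1×10^4 cells/well and cultured overnight. Cells were washed with F-12 and preincubated 10 min at 37 °C in F-12 containing 1 mmol/l IBMX. Test compound (1–10000 nmol/l) was then added together with CRF (10 nmol/l in the added medium). After 15 min at 37 °C, intracellular cAMP was measured by enzyme immunoassay. IC50 was taken from concentration–response curves.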

| Compound | EC50 [nM] |
| --- | --- |
| CCC(CC)n1ccc2c(Nc3c(C)cc(C)cc3C)nc3ccnn3c21 | 4.1 |
| CCc1cc(OC)ccc1Nc1nc2ccnn2c2c1ccn2C(CC)CC | 3.5 |
| CCc1cc(Cl)ccc1Nc1nc2ccnn2c2c1ccn2C(CC)CC | 3.9 |
| CCCN(CCC)c1c(C)c(Nc2ccc(OC)cc2Cl)nc2ncnn12 | 9 |
| CCC(CC)Nc1c(C)c(Nc2ccc(OC)cc2Cl)nc2ccnn12 | 7.4 |
| CCC(CC)Nc1c(C)c(Nc2ccc(OC)cc2Cl)nc2ncnn12 | 58 |
| CCC(CC)Nc1cc(Nc2ccc(OC)cc2Cl)nc2ccnn12 | 113 |

More lines, now with the values ahead:

| EC50 [nM] | Compound |
| --- | --- |
| 53 | CCCN(CCC)c1cc(Nc2ccc(OC)cc2Cl)nc2ccnn12 |
| 856 | C=C(C)CN(c1cc(N(CCC)CCC)n2nccc2n1)c1ccc(OC)cc1Cl |
| 95 | CCCc1c(Nc2ccc(OC)cc2Cl)nc2ccnn2c1N(CCC)CCC |
| 234 | CCCN(CCC)c1c(C(C)C)c(Nc2ccc(OC)cc2Cl)nc2ccnn12 |
| 4.4 | CCCN(CCC)c1cc(N(COC)c2ccc(OC)cc2Cl)nc2ccnn12 |
| 8.6 | CCCN(CCC)c1c(CC)c(Nc2ccc(OC)cc2Cl)nc2ccnn12 |
| 28.9 | C=CCN(c1cc(N(CCC)CCC)n2nccc2n1)c1ccc(OC)cc1Cl |
| 75.7 | CCCN(CCC)c1cc(N(CCC)c2ccc(OC)cc2Cl)nc2ccnn12 |
| 4 | CCCN(CCC)c1c(C)c(Nc2ccc(OC)cc2Cl)nc2ccnn12 |

system: not listed separately; assay: Total clearance in rat at 1 mg/kg, iv; assay type: ADME, organism-based; parameters: dose 1 mg/kg, route intravenous; settings: in vivo
How it was run: (§2)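 Fasted male rats (n = 4) received 1 mg/kg iv in saline/30% HP-β-CD or 10 mg/kg po in saline/0.5% MC. Jugular blood was sampled up to 72 h, and plasma obtained by centrifugation and stored at -70 °C. AUC, Cmax, Tmax, T1/2, Vss and CL were derived from plasma concentration–time courses. F = dose-normalized AUCpo/AUCiv ×100.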

| clearance [mL/min/kg] | Compound |
| --- | --- |
| 186 | CCCN(CCC)c1c(C)c(Nc2ccc(OC)cc2Cl)nc2ccnn12 |

system: not listed separately; assay: Volume of distribution at steady state in rat at 1 mg/kg, iv; assay type: ADME, organism-based; parameters: dose 1 mg/kg, route intravenous; settings: in vivo, read-out: Vdss; how it was run: as §2

| Vd [L/kg] | Compound |
| --- | --- |
| 14.4 | CCCN(CCC)c1c(C)c(Nc2ccc(OC)cc2Cl)nc2ccnn12 |

system: not listed separately; assay: Half life in rat at 10 mg/kg, po; assay type: ADME, organism-based; parameters: dose 10 mg/kg, route oral; settings: in vivo; how it was run: as §2

| half-life [h] | Compound |
| --- | --- |
| 3.4 | CCCN(CCC)c1c(C)c(Nc2ccc(OC)cc2Cl)nc2ccnn12 |

target: T2, Corticotropin-releasing factor receptor 1 (Rattus norvegicus, UniProt P35353); assay: Antagonist activity at rat CRF1 receptor expressed in CHO-K1 cells assessed as inhibition of CRF-induced cAMP accumulation after 15 mins by cAMP enzyme immunoassay; assay type: functional, cell-based; settings: not given; how it was run: as §1
T2 sequence (P35353 whole entry): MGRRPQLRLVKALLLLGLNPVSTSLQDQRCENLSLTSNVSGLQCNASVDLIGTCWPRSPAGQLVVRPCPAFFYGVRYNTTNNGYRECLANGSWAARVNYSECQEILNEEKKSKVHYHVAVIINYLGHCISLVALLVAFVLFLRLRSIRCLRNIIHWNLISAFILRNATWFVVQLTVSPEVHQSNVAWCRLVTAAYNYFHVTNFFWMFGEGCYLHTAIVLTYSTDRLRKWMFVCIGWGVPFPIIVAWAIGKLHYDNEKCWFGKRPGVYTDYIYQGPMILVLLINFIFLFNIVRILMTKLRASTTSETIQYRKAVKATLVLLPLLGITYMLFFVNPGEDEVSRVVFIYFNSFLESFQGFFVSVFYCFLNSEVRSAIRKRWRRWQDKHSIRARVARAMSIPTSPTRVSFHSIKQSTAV

| EC50 [nM] | Compound |
| --- | --- |
| 81 | CCCN(CCC)c1c(C)c(Nc2ccc(OC)cc2Cl)nc2ccnn12 |

system: not listed separately; assay: Cmax in rat at 10 mg/kg, po; assay type: ADME, organism-based; parameters: dose 10 mg/kg, route oral; settings: in vivo; how it was run: as §2

| Cmax [ng/mL] | Compound |
| --- | --- |
| 27.4 | CCCN(CCC)c1c(C)c(Nc2ccc(OC)cc2Cl)nc2ccnn12 |

target: T1, Corticotropin-releasing factor receptor 1; assay: Displacement of [125I]-CRF from human CRF1 receptor expressed in CHO-K1 cells after 2 hrs by gamma counting; assay type: cell-based; settings: not given
How it was run: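 Crude membranes were made from CRF1-expressing CHO-K1 cells in 50 mmol/l Tris-HCl with 10 mmol/l MgCl, 2 mmol/l EDTA and aprotinin. Membranes were incubated with 125I human/rat CRF (0.5 nmol/l solution added) and test compound (1~10000 nmol/L) for 2 h at room temperature. Bound and free ligand were separated by centrifugation and the pellet washed with PBS/0.01% Triton X-100, then gamma-counted. Nonspecific binding was defined with 1 µmol/l unlabeled CRF. IC50 was taken from concentration–response curves.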

| Compound | IC50 [nM] |
| --- | --- |
| CCC(CC)n1ccc2c(Nc3c(C)cc(C)cc3C)nc3ccnn3c21 | 6.1 |
| CCc1cc(OC)ccc1Nc1nc2ccnn2c2c1ccn2C(CC)CC | 2.4 |
| CCc1cc(Cl)ccc1Nc1nc2ccnn2c2c1ccn2C(CC)CC | 4.7 |
| CCCN(CCC)c1c(C)c(Nc2ccc(OC)cc2Cl)nc2ncnn12 | 8 |
| CCC(CC)Nc1c(C)c(Nc2ccc(OC)cc2Cl)nc2ccnn12 | 7.4 |
| CCC(CC)Nc1c(C)c(Nc2ccc(OC)cc2Cl)nc2ncnn12 | 16 |
| CCC(CC)Nc1cc(Nc2ccc(OC)cc2Cl)nc2ccnn12 | 14 |

Second part, the molecule after the results:

| IC50 [nM] | Compound |
| --- | --- |
| 61 | CCCN(CCC)c1cc(Nc2ccc(OC)cc2Cl)nc2ccnn12 |
| 76.7 | C=C(C)CN(c1cc(N(CCC)CCC)n2nccc2n1)c1ccc(OC)cc1Cl |
| 32 | CCCc1c(Nc2ccc(OC)cc2Cl)nc2ccnn2c1N(CCC)CCC |
| 113 | CCCN(CCC)c1c(C(C)C)c(Nc2ccc(OC)cc2Cl)nc2ccnn12 |
| 15 | CCCN(CCC)c1cc(N(COC)c2ccc(OC)cc2Cl)nc2ccnn12 |
| 4.2 | CCCN(CCC)c1c(CC)c(Nc2ccc(OC)cc2Cl)nc2ccnn12 |
| 4.4 | C=CCN(c1cc(N(CCC)CCC)n2nccc2n1)c1ccc(OC)cc1Cl |
| 418 | CCCN(CCC)c1cc(N(CCC)c2ccc(OC)cc2Cl)nc2ccnn12 |
| 8 | CCCN(CCC)c1c(C)c(Nc2ccc(OC)cc2Cl)nc2ccnn12 |

system: not listed separately; assay: Half life in rat at 1 mg/kg, iv; assay type: ADME, organism-based; parameters: dose 1 mg/kg, route intravenous; settings: in vivo; how it was run: as §2

| half-life [h] | Compound |
| --- | --- |
| 1.7 | CCCN(CCC)c1c(C)c(Nc2ccc(OC)cc2Cl)nc2ccnn12 |

system: not listed separately; assay: Oral bioavailability in rat at 10 mg/kg; assay type: ADME, organism-based; settings: in vivo; how it was run: as §2

| bioavailability [%] | Compound |
| --- | --- |
| 16 | CCCN(CCC)c1c(C)c(Nc2ccc(OC)cc2Cl)nc2ccnn12 |

system: Rattus norvegicus; assay: Anxiolytic activity against swim-stress-induced anxiety like behavior in Sprague-Dawley rat assessed as increase in spent time in open arms at 10 mg/kg, po administered 1 hr before stress-challenge by elevated plus-maze test; assay type: functional, organism-based; parameters: dose 10 mg/kg; settings: not given
How it was run: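 Male Sprague-Dawley rats (230–280 g) were dosed orally with compound in 0.5% MC, and tested 1 h after dosing. Rats were then placed on the elevated plus-maze (50 cm high) and video-tracked for 5 min for time in and entries into open arms. Results are mean ± S.E., n=16; vehicle vs drug by Dunnett test.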

| Compound | Activity |
| --- | --- |
| CCCN(CCC)c1c(C)c(Nc2ccc(OC)cc2Cl)nc2ccnn12 | Active |

system: not listed separately; assay: Tmax in rat at 10 mg/kg, po; assay type: ADME, organism-based; parameters: dose 10 mg/kg, route oral; settings: in vivo; how it was run: as §2

| Tmax [h] | Compound |
| --- | --- |
| 4 | CCCN(CCC)c1c(C)c(Nc2ccc(OC)cc2Cl)nc2ccnn12 |

system: not listed separately; assay: Ratio of drug level in brain to plasma in rat at 10 mg/kg, po after 1 hr; assay type: ADME, organism-based; parameters: dose 10 mg/kg, route oral; settings: read-out: BPR
How it was run: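 Rats were dosed orally at 10 mg/kg. Kp was calculated as brain content divided by plasma concentration, 1.0 h after dosing.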

| Kp at 1 h | Compound |
| --- | --- |
| 6.2 | CCCN(CCC)c1c(C)c(Nc2ccc(OC)cc2Cl)nc2ccnn12 |
